Results published in ChEMBL document CHEMBL2412955, “Synthesis and antibacterial activities of N-substituted-glycinyl 1H-1,2,3-triazolyl oxazolidinones” (2013).
Converted amounts (≈) assume the structure as drawn.

Legend:
Type in all cases: functional
[1] = system: Enterococcus; assay: Ratio of PH084 MIC to compound MIC for vancomycin-susceptible Enterococcus
[2] = system: Staphylococcus; assay: Ratio of linezolid MIC to compound MIC for methicillin-susceptible coagulase-negative Staphylococcus
[3] = system: Moraxella catarrhalis; assay: Antibacterial activity against Moraxella catarrhalis ATCC 8176 after 18 hrs by NCCLS agar dilution method; details: ATCC 8176, 18 h
In short: (§1)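 NCCLS agar dilution on Mueller-Hinton agar with 5% sheep blood added to support growth. Drug dilutions 0.12–64 µg/ml. Test agents in 80% DMSO in water, linezolid in 40% water in ethanol. Final inoculum 10^7 CFU/ml, 18 h at 35 °C. MIC read as the lowest concentration with no visible growth.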

[4] = system: Streptococcus pneumoniae; assay: Ratio of PH084 MIC to compound MIC for penicillin-resistant Streptococcus pneumoniae
[5] = system: Staphylococcus; assay: Ratio of PH084 MIC to compound MIC for methicillin-susceptible coagulase-negative Staphylococcus
[6] = system: Streptococcus pneumoniae; assay: Antibacterial activity against penicillin-resistant Streptococcus pneumoniae after 18 hrs by NCCLS agar dilution method
In short: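 Agar dilution was run on Mueller-Hinton agar supplemented with 5% sheep blood, with drug dilutions from 0.12 to 64 µg/ml. Test compounds were dissolved in 80% DMSO in water. Final inoculum was 10^7 CFU/ml, incubated at 35 °C for 18 h. MIC was the lowest concentration preventing visible growth.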

[7] = system: Enterococcus; assay: Ratio of linezolid MIC to compound MIC for vancomycin-susceptible Enterococcus
[8] = system: Enterococcus; assay: Antibacterial activity against vancomycin-resistant Enterococcus after 18 hrs by NCCLS agar dilution method
In short: (§2)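 Clinical isolates were tested by agar dilution on Mueller-Hinton agar with drug dilutions from 0.12 to 64 µg/ml. Test compounds were dissolved in 80% DMSO in water. Final inoculum was 10^7 CFU/ml, incubated at 35 °C for 18 h. MIC was the lowest concentration inhibiting visible growth.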

[9] = system: Moraxella catarrhalis; assay: Antibacterial activity against Moraxella catarrhalis clinical isolate 138 after 18 hrs by NCCLS agar dilution method; details: clinical isolate 138, 18 h; in short: as §1
[10] = system: Staphylococcus aureus; assay: Antibacterial activity against methicillin-susceptible Staphylococcus aureus after 18 hrs by NCCLS agar dilution method; in short: as §2
[11] = system: Enterococcus; assay: Antibacterial activity against vancomycin-susceptible Enterococcus after 18 hrs by NCCLS agar dilution method; in short: as §2
[12] = system: Moraxella catarrhalis; assay: Antibacterial activity against Moraxella catarrhalis clinical isolate 255 after 18 hrs by NCCLS agar dilution method; details: clinical isolate 255, 18 h; in short: as §1
[13] = system: Staphylococcus; assay: Antibacterial activity against methicillin-susceptible coagulase-negative Staphylococcus after 18 hrs by NCCLS agar dilution method; in short: as §2
[14] = system: Moraxella catarrhalis; assay: Antibacterial activity against Moraxella catarrhalis clinical isolate 125 after 18 hrs by NCCLS agar dilution method; details: clinical isolate 125, 18 h; in short: as §1
[15] = system: Staphylococcus aureus; assay: Ratio of PH027 MIC to compound MIC for methicillin-susceptible Staphylococcus aureus
[16] = system: Staphylococcus; assay: Antibacterial activity against methicillin-resistant coagulase-negative Staphylococcus after 18 hrs by NCCLS agar dilution method; in short: as §2
[17] = system: Streptococcus pneumoniae; assay: Ratio of PH027 MIC to compound MIC for penicillin-resistant Streptococcus pneumoniae
[18] = system: Streptococcus pneumoniae; assay: Ratio of linezolid MIC to compound MIC for penicillin-resistant Streptococcus pneumoniae
[19] = system: Staphylococcus aureus; assay: Ratio of PH084 MIC to compound MIC for methicillin-susceptible Staphylococcus aureus
[20] = system: Enterococcus; assay: Ratio of PH027 MIC to compound MIC for vancomycin-susceptible Enterococcus
[21] = system: Escherichia coli; assay: Antibacterial activity against Escherichia coli ATCC 25922 after 18 hrs by NCCLS agar dilution method; details: ATCC 25922, 18 h
In short: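 Agar dilution per NCCLS on Mueller-Hinton agar, drug dilutions 0.12–64 µg/ml. Linezolid dissolved in 40% water in ethanol, vancomycin in water, test agents in 80% DMSO in water. Inoculum 10^7 CFU/ml (final), incubated 35 °C for 18 h. MIC is the lowest concentration preventing visible growth.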

[22] = system: Staphylococcus; assay: Ratio of PH027 MIC to compound MIC for methicillin-susceptible coagulase-negative Staphylococcus
[23] = system: Moraxella catarrhalis; assay: Antibacterial activity against Moraxella catarrhalis clinical isolate 3447 after 18 hrs by NCCLS agar dilution method; details: clinical isolate 3447, 18 h; in short: as §1
[24] = system: Haemophilus influenzae; assay: Antibacterial activity against Haemophilus influenzae ATCC 49247 after 18 hrs by NCCLS agar dilution method; details: ATCC 49247, 18 h; in short: as §1
[25] = system: Staphylococcus aureus; assay: Antibacterial activity against methicillin-resistant Staphylococcus aureus after 18 hrs by NCCLS agar dilution method; in short: as §2
[26] = system: Moraxella catarrhalis; assay: Antibacterial activity against Moraxella catarrhalis clinical isolate 112 after 18 hrs by NCCLS agar dilution method; details: clinical isolate 112, 18 h; in short: as §1
[27] = system: Staphylococcus aureus; assay: Antibacterial activity against Staphylococcus aureus ATCC 25923 after 18 hrs by […] in presence of human plasma; details: ATCC 25923, Plasma
In short: (§3)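 To gauge plasma protein binding and/or plasma instability, MIC was determined in Mueller-Hinton broth containing 50% human plasma. Linezolid served as a reference agent. Ratio compares this MIC with the MIC obtained without plasma.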

[28] = system: Moraxella catarrhalis; assay: Antibacterial activity against Moraxella catarrhalis clinical isolate 2824 after 18 hrs by NCCLS agar dilution method; details: clinical isolate 2824, 18 h; in short: as §1
[29] = system: Moraxella catarrhalis; assay: Antibacterial activity against Moraxella catarrhalis clinical isolate 1 after 18 hrs by NCCLS agar dilution method; details: clinical isolate 1, 18 h; in short: as §1
[30] = system: Moraxella catarrhalis; assay: Ratio of linezolid MIC to compound MIC for Moraxella catarrhalis ATCC 8176
[31] = system: Moraxella catarrhalis; assay: Antibacterial activity against Moraxella catarrhalis clinical isolate 36 after 18 hrs by NCCLS agar dilution method; details: clinical isolate 36, 18 h; in short: as §1
[32] = system: Staphylococcus aureus; assay: Antibacterial activity against Staphylococcus aureus ATCC 25923 after 18 hrs by NCCLS agar dilution method; details: ATCC 25923, 18 h
In short: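 Plain Mueller-Hinton agar, agar dilution per NCCLS, concentrations 0.12–64 µg/ml. Test agents in 80% DMSO in water, linezolid in 40% water in ethanol, vancomycin in water. Final inoculum 10^7 CFU/ml, 35 °C for 18 h. MIC = lowest concentration inhibiting visible growth.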

[33] = system: Staphylococcus aureus; assay: Ratio of linezolid MIC to compound MIC for methicillin-susceptible Staphylococcus aureus
[34] = system: Staphylococcus aureus; assay: Ratio of MIC for Staphylococcus aureus ATCC 25923 to MIC for Staphylococcus aureus ATCC 25923 in presence of human plasma; in short: as §3

SMILES	MIC [3] [µg/mL]	MIC [6] [µg/mL]	MIC [8] [µg/mL]	MIC [9] [µg/mL]	MIC [10] [µg/mL]	MIC [11] [µg/mL]	MIC [12] [µg/mL]	MIC [13] [µg/mL]	MIC [14] [µg/mL]	MIC [16] [µg/mL]	MIC [21] [µg/mL]	MIC [23] [µg/mL]	MIC [24] [µg/mL]	MIC [25] [µg/mL]	MIC [26] [µg/mL]	MIC [27] [µg/mL]	MIC [28] [µg/mL]	MIC [29] [µg/mL]	Ratio [30]	MIC [31] [µg/mL]	also measured
O=C(NCC(=O)N1CCN(c2ccc(N3C[C@H](Cn4ccnn4)OC3=O)cc2F)CC1)c1ccc([N+](=O)[O-])o1	1 (≈ 1.84 µM)	< 0.25	0.25 (≈ 0.461 µM)	1 (≈ 1.84 µM)	0.06 (≈ 0.111 µM)	0.25 (≈ 0.461 µM)	1 (≈ 1.84 µM)	0.06 (≈ 0.111 µM)	1 (≈ 1.84 µM)	0.06 (≈ 0.111 µM)	> 64	1 (≈ 1.84 µM)	8 (≈ 14.7 µM)	0.06 (≈ 0.111 µM)	1 (≈ 1.84 µM)	< 0.25	1 (≈ 1.84 µM)	1 (≈ 1.84 µM)	8	1 (≈ 1.84 µM)	Ratio [1]: 4; Ratio [2]: 4; Ratio [4]: 4; Ratio [5]: 4; Ratio [7]: 4; Ratio [15]: 4; Ratio [17]: 4; Ratio [18]: 4; Ratio [19]: 4; Ratio [20]: 4; Ratio [22]: 4; MIC [32]: < 0.25 µg/mL; Ratio [33]: 4
Cc1cn(C[C@H]2CN(c3ccc(N4CCN(C(=O)CNC(=O)c5cc([N+](=O)[O-])cc([N+](=O)[O-])c5)CC4)c(F)c3)C(=O)O2)nn1	1 (≈ 1.64 µM)	0.25 (≈ 0.409 µM)	2 (≈ 3.27 µM)	1 (≈ 1.64 µM)	1 (≈ 1.64 µM)	1 (≈ 1.64 µM)	0.5 (≈ 0.818 µM)	1 (≈ 1.64 µM)	0.5 (≈ 0.818 µM)	1 (≈ 1.64 µM)	> 64	0.5 (≈ 0.818 µM)	> 16	1 (≈ 1.64 µM)	0.5 (≈ 0.818 µM)	8	1 (≈ 1.64 µM)	1 (≈ 1.64 µM)	8	1 (≈ 1.64 µM)	Ratio [34]: 4; MIC [32]: 2 µg/mL (≈ 3.27 µM)
Cc1cn(C[C@H]2CN(c3ccc(N4CCN(C(=O)CNC(=O)c5ccc([N+](=O)[O-])o5)CC4)c(F)c3)C(=O)O2)nn1	0.5 (≈ 0.898 µM)	< 0.25	0.5 (≈ 0.898 µM)	1 (≈ 1.8 µM)	0.06 (≈ 0.108 µM)	0.25 (≈ 0.449 µM)	1 (≈ 1.8 µM)	0.06 (≈ 0.108 µM)	1 (≈ 1.8 µM)	0.06 (≈ 0.108 µM)	16 (≈ 28.8 µM)	1 (≈ 1.8 µM)	2 (≈ 3.59 µM)	0.06 (≈ 0.108 µM)	1 (≈ 1.8 µM)	< 0.25	1 (≈ 1.8 µM)	1 (≈ 1.8 µM)	16	1 (≈ 1.8 µM)	Ratio [1]: 4; Ratio [2]: 4; Ratio [4]: 4; Ratio [5]: 4; Ratio [7]: 4; Ratio [15]: 4; Ratio [17]: 4; Ratio [18]: 4; Ratio [19]: 4; Ratio [20]: 4; Ratio [22]: 4; MIC [32]: < 0.25 µg/mL; Ratio [33]: 4
